Reference: paper PMC10692362 (Acta Pharmaceutica Sinica. B, 2023)
Numbering of substitutions follows the chain as printed. Several values for one entry are separate records, joined by “and”; a condition that tells them apart may be missing. Identical values can stand only once.

Columns and labels:
[1] = biological target: T1, human ERα LBD (Homo sapiens, UniProt P03372); assay: Competitive fluorescence polarization binding assay, ERα
T1 sequence (P03372 311-547 limits assumed): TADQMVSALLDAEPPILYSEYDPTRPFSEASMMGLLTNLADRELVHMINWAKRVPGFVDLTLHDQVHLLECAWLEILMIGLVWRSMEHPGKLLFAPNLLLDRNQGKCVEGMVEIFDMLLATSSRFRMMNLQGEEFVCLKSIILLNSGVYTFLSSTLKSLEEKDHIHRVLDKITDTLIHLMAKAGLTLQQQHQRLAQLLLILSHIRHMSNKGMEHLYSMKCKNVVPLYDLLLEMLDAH

[2] = tested on: T-47D cells; assay: Cell viability assay; format: cell-based, human; conditions: Homo sapiens, T47D, 72 h, read-out: T-47D IC50
[3] = tested on: T-47D^D538G cells; assay: Cell viability assay; format: cell-based, human; conditions: Homo sapiens, 72 h, read-out: T-47D^D538G IC50
[4] = tested on: LCC-2 cells; assay: Cell viability assay on tamoxifen-resistant LCC-2 cells; format: cell-based; conditions: Homo sapiens, LCC2, read-out: LCC-2 IC50
[5] = biological target: T2, ERα (Homo sapiens, UniProt P03372); assay: Immunoblot analysis of ERα degradation in T-47D cells; format: cell-based; conditions: 5 μmol/L over 12 h
T2 sequence (P03372 1-595): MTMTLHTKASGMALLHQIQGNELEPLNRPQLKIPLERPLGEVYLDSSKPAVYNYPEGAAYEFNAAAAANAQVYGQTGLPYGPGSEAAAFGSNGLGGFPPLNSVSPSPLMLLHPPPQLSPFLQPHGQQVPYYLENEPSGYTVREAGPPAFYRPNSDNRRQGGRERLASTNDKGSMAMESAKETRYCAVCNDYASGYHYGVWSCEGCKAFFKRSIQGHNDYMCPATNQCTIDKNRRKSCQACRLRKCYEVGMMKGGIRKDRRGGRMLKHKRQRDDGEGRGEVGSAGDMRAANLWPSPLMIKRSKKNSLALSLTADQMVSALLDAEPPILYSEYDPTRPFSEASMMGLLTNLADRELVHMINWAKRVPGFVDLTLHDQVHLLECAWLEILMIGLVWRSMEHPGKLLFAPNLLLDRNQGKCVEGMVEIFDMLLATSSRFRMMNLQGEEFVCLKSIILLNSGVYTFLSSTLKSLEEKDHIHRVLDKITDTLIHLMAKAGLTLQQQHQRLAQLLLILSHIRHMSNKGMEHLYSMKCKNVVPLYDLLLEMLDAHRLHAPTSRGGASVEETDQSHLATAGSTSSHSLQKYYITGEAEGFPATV

[6] = biological target: T3, ERα Y537S (Homo sapiens, UniProt P03372, Y537S); assay: Immunoblot analysis of ERα degradation in T-47D^Y537S cells; format: cell-based; conditions: 5 μmol/L over 12 h
T3 sequence (P03372 1-595 Y537S): T2 sequence (P03372 1-595) with Y537S

[7] = biological target: T4, ERα Y537S and C381S–C417S–Y537S proteins (Homo sapiens, UniProt P03372, Y537S); assay: Intact mass spectrometry to assess covalency; format: binding; conditions: 20 μmol/L compound : 1 μmol/L protein, 4 °C overnight
T4 sequence (P03372 305-554 Y537S): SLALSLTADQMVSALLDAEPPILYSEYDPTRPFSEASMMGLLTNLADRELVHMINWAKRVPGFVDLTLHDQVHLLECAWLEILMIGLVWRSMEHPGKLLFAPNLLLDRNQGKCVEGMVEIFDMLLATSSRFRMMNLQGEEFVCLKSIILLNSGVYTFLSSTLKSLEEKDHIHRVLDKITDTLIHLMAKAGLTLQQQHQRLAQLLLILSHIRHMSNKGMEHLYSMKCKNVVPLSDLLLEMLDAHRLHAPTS

[8] = PK studies in mice; format: in vivo, BALB/c female mice
Method in brief: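 Female BALB/c mice (n = 3/group) were dosed iv at 2 mg/kg in DMSO/PEG400/β-cyclodextrin/saline (5:40:10:45), ip at 4 mg/kg in DMSO/PEG400/saline (5:40:55), or po at 20 mg/kg in corn oil/DMSO (95:5). Blood was sampled at […]. Plasma was deproteinised with MeCN and analysed by LC/MS/MS, with three plasma samples per time point.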

[9] = tested on: MCF-7 tumor xenograft; assay: MCF-7 tumor xenograft model in BALB/c nude mice; format: in vivo
Method in brief: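 Female BALB/c nude mice (15–18 g, 5 weeks old) received 1 × 10⁷ MCF-7 cells in 100 μL PBS into the right axillary mammary fat pad. Tumour volume (W² × L × 0.5) and body weight were measured every 2 days. Mice were sacrificed on Day 33. Tumours were assessed by IHC (Ki-67, ERα) and ERα Western blot.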

[10] = female, BALB/c, mouse, plasma, ip, 4 mg/kg
[11] = female, BALB/c, mouse, plasma, iv, 2 mg/kg
[12] = female, BALB/c, mouse, plasma, po, 20 mg/kg

For CC(C)=CC(=O)Nc1ccc(C2=C(c3ccc(O)cc3)C3OC2CC3S(=O)(=O)N(CC(F)(F)F)c2ccc(O)cc2)cc1 (stereo not shown) [Compound 29c, N-(4-(3-(4-Hydroxyphenyl)-5-(N-(4-hydroxyphenyl)-N-(2,2,2-trifluoroethyl)sulfamoyl)-7-oxabicyclo[2.2.1]hept-2-en-2-yl)phenyl)-3-methylbut-2-enamide], the Ki [1] was 0.09 nM, the “RBA ERα” value ([1]; IC50 estradiol/IC50 compound × 100, estradiol = 100%) was 30.44% and 30.44 ± 1.13% and the α/β ratio ([1]; ratio of RBA ERα to RBA ERβ) was 49.90. The IC50 [2] was 870 ± 150 nM, the IC50 [3] was 1910 ± 180 nM and the IC50 [4] was 2100 ± 370 nM. The “ERα degradation time course, T-47D” value [5] was “completely degraded”, the “ERα degradation time course, T-47D^Y537S” value [6] was “completely degraded” and the “Covalent adduct with ERα (intact MS)” value [7] was “specifically and covalently bound to residue C530”. It also gave an AUC [8, 10] of 960 ng·h/mL, a Cmax [8, 10] of 352 ng/mL and a Tmax [8, 10] of 0.167 h. The half-life [8, 10] was 6.38 h, the AUC [8, 11] was 1210 ng·h/mL and the Cmax [8, 11] was 1420 ng/mL. For the same molecule, the Tmax [8, 11] was 0.083 h, the Vd [8, 11] was 4.5 L/kg and the clearance [8, 11] was 27.7 mL/min/kg. It also gave a half-life [8, 11] of 2.77 h, an AUC [8, 12] of 360 ng·h/mL and a Cmax [8, 12] of 153 ng/mL. For the same molecule, the Tmax [8, 12] was 0.5 h, the half-life [8, 12] was 5.81 h and the Oral bioavailability ([8]; mice) was “insufficient oral bioavailability”. The “ERα level in xenograft tumors (IHC, Western blot)” value ([9]; 4 mg/kg ip) was “significantly degrade ERα”, the “TGI (tumor growth inhibition)” value ([9]; 4 mg/kg ip every other day, Day 32) was 92% and the “Tumor weight, 29c compared with Ful” value ([9]; both at 2 mg/kg) was “no statistically significant difference in tumor weight”. For the same molecule, the “H&E analysis of main visceral organs” value ([9]; heart, liver, spleen, kidney, ip administration) was “did not show significant changes in the main visceral organs”, the “Body weight of mice” value ([9]; ip 2 or 4 mg/kg every other day) was “did not apparently reduce mice body weight” and the “Tumor cell proliferation (Ki-67 IHC)” value ([9]; ip administration) was “significantly reduced tumor cell proliferation”. The “Tumor growth inhibition activity” value ([9]; ip dose of 2 or 4 mg/kg) was “significant tumor growth inhibition”.
